The record followed here is paper PMC3142331 (Molecular cell, 2011).

In experiment [1] the test system is Mce F367N. Nature of the experiment: fluorescence polarization binding. The arrangement: species or system mouse. The following applies: pH 7.0, 23°C; versus wild-type. A digest of the protocol: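 N-terminally fluorescein-labelled 11-aa CTD peptide (phosphorylated at central Ser2 and Ser5) was titrated with increasing concentrations of E. coli-expressed recombinant Mce protein, wild-type or mutant. Polarization was read at 23°C, pH 7.0, and Kd was derived from the binding curves. Three independent experiments were run in triplicate; error is one standard deviation.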
(In general: Polarisation of emitted light reports the rotation of a fluorescent probe.)

For experiment [2], the target named is Mce-V372Y/C383Y (Mus musculus, UniProt O55236, C383Y/V372Y). Description: fluorescence polarization binding. The settings on record: pH 7.0, 23°C.
Chain of Mce-V372Y/C383Y (O55236 227-567 V372Y/C383Y): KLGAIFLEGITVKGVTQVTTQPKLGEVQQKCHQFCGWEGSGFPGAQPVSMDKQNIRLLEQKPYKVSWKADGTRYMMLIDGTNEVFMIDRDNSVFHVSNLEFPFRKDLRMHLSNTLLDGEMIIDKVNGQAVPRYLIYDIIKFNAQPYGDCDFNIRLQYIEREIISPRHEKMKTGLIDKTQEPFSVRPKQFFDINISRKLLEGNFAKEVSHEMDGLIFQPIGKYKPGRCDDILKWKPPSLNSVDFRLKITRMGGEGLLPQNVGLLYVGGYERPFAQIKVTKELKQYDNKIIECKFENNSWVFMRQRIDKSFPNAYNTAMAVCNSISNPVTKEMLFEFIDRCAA

As for `C[C@@H](O)[C@H](NC(=O)[C@@H]1CCCN1C(=O)[C@H](CO)NC(=O)c1ccc2c(c1)C(=O)OC21c2ccc(O)cc2Oc2cc(O)ccc21)C(=O)N[C@@H](COP(=O)(O)O)C(=O)N1CCC[C@H]1C(=O)N[C@@H](CO)C(=O)N[C@@H](Cc1ccc(O)cc1)C(=O)N[C@@H](COP(=O)(O)O)C(=O)N1CCC[C@H]1C(=O)N[C@H](C(=O)N[C@@H](CO)C(=O)O)[C@@H](C)O` [Fluor-S2P3T4S5PP6S7Y1S2PP3T4S5], the “effect of mutation on binding” value in experiment [1] is on record as “No effect in binding was observed”. Further, the “increase in Kd compared to wild-type Mce” value in experiment [2] amounted to 4 fold.
